pIC50: −log10 of the molar value.

T1 sequence (P12931 2-536 limits assumed): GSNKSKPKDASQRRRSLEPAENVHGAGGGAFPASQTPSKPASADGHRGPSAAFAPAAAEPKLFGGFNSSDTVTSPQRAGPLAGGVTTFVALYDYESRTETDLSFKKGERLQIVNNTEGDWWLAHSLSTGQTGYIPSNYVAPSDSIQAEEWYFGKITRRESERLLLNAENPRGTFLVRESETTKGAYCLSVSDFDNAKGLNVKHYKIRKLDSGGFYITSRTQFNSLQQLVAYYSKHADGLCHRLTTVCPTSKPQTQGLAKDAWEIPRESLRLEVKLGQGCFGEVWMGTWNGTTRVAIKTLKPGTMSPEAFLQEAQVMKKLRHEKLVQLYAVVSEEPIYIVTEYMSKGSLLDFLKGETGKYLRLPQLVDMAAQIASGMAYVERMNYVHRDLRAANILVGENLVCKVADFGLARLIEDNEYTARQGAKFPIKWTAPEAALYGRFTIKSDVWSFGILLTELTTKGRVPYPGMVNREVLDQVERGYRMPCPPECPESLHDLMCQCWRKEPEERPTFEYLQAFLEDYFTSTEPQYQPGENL

One experiment has as its target T1, Proto-oncogene tyrosine-protein kinase Src (Homo sapiens, UniProt P12931). Briefly: Inhibition of SRC phosphorylation in human MDA-MB-231 cells. In kind it is cell-based.
Conditions: not given
The method in brief:
(§1)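 MDA-MB-231 cells, 4.5×10^5 per well, plated overnight. Then exposed for 24 h to 1, 3 or 10 µM compound or DMSO alone. Western blot probed p-Src (Tyr416), total Src, p-FAK (Tyr861), FAK and GAPDH. Three independent blots.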
What is called inhibition is the relative decrease from the control value, in per cent. Regarding `NS(=O)(=O)c1ccc(Nc2nc(N3CCOCC3)nc3[nH]cnc23)cc1`, the inhibition entry is “Dose-dependent effect”.

The target of a further experiment is Focal adhesion kinase 1 (Homo sapiens) (UniProt Q05397). Briefly: Inhibition of FAK phosphorylation in human MDA-MB-231 cells by Western blotting. Type of experiment: cell-based.
Chain of Focal adhesion kinase 1 (Homo sapiens) (Q05397 2-1052 limits assumed): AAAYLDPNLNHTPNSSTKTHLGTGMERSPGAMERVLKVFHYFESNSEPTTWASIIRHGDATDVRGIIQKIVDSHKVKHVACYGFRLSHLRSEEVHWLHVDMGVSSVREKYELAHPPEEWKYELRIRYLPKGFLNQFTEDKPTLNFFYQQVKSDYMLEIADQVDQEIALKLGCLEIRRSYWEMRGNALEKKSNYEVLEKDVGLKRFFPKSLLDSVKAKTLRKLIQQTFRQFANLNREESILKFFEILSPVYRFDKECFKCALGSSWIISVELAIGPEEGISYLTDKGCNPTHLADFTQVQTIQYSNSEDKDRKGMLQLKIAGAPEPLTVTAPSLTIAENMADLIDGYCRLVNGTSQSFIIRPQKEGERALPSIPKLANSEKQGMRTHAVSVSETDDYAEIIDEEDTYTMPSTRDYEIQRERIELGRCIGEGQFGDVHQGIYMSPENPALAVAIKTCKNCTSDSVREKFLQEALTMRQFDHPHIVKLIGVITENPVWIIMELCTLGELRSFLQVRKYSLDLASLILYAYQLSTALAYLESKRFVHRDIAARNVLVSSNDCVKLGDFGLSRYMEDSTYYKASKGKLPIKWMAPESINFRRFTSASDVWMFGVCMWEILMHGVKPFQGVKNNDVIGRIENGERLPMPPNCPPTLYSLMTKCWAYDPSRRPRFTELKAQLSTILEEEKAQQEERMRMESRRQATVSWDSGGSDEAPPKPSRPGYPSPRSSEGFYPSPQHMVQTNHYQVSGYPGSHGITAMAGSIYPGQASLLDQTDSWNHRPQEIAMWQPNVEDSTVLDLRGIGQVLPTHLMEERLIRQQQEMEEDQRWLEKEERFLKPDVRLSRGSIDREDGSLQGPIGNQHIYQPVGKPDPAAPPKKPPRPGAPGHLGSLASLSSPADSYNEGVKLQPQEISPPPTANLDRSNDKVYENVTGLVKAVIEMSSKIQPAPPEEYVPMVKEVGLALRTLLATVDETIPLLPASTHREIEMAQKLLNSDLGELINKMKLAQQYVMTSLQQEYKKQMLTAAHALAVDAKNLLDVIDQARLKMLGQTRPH
Conditions: not given
The method in brief: as §1
`NS(=O)(=O)c1ccc(Nc2nc(N3CCOCC3)nc3[nH]cnc23)cc1`: the inhibition entry is “Dose-dependent effect”.

Another experiment concerns MDA-MB-231. The experiment in a line: Antiproliferative activity against human MDA-MB-231 cells assessed as viability after 24 hrs by MTT assay.
Conditions: not given
Type of experiment: functional. The method in brief:
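MDA-MB-231 cells (ATCC; L15 medium, 10% FBS, 37 °C, 5% CO2) exposed to test concentrations for 24 h; viability scored by MTT.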
Background: Tetrazolium assays rely on reduction of a dye to a coloured formazan, in cell work by metabolically active cells.
`NS(=O)(=O)c1ccc(Nc2nc(N3CCOCC3)nc3[nH]cnc23)cc1`: the Activity was over 95%.

In a further experiment the target is Hepatocyte growth factor receptor (Homo sapiens) (UniProt P08581).
Assay: not given
The note with it: 10 uM.
The molecule `NS(=O)(=O)c1ccc(Nc2nc(N3CCOCC3)nc3[nH]cnc23)cc1` came in with an inhibition of 43.2%.

The next experiment addresses T1, Proto-oncogene tyrosine-protein kinase Src. Briefly: Inhibition cSRC.
Conditions: not given
As a reminder, the pIC50 is −log10 of the IC50, conventionally taken in molar units. Turning to `Brc1ccc(Nc2nc(N3CCOCC3)nc3[nH]cnc23)cc1`, the pIC50 was 6.35.
`COc1ccc(Nc2nc(N3CCNCC3)nc3nc[nH]c23)cc1` showed a negative-log IC50 (pIC50) of 5.61.
Take `COc1cccc(Nc2nc(N3CCN(CCO)CC3)nc3nc[nH]c23)c1`: the negative-log IC50 (pIC50) is 5.92. Against the preceding molecule, the pIC50 is 0.31 log units higher.
On the same count and under the same terms, the result for `O=[N+]([O-])c1cccc(Nc2nc(N3CCOCC3)nc3[nH]cnc23)c1` reads 6.89.
With `c1ccc(Cn2cnc3c(N4CCOCC4)ncnc32)cc1`, the pIC50 was under 5.00.
The same measure, in the same setting: for `CC(=O)Nc1ccc(Nc2nc(N3CCOCC3)nc3[nH]cnc23)cc1` the value was 6.19.
The molecule `Brc1ccc(Nc2nc(N3CCOCC3)nc3c2ncn3Cc2ccccc2)cc1` had a negative-log IC50 (pIC50) of under 5.00.
Turning to `c1ccc(Cn2cnc3c(Nc4ccccc4)ncnc32)cc1`, the pIC50 was under 5.00.
In turn, `c1ccc(Cn2cnc3c(Nc4ccccc4)nc(N4CCOCC4)nc32)cc1` showed a pIC50 of under 5.00.
The molecule `Clc1ccc(Nc2nc(N3CCNCC3)nc3[nH]cnc23)cc1` had a pIC50 of 5.93.
With `CC(=O)Nc1ccc(Nc2nc(N3CCNCC3)nc3nc[nH]c23)cc1`, the negative logarithm of the IC50 (pIC50) is 5.98.
Molecule `NS(=O)(=O)c1ccc(Nc2nc(N3CCN(CCO)CC3)nc3nc[nH]c23)cc1` had a pIC50 of 6.59.
`O=[N+]([O-])c1ccc(Nc2nc(N3CCN(CCO)CC3)nc3nc[nH]c23)cc1` gave a pIC50 of 6.11.
`c1ccc(Cn2cnc3c(N4CCOCC4)nc(N4CCOCC4)nc32)cc1` showed a negative logarithm of the IC50 (pIC50) of under 5.00.
Take `NC(=O)c1ccc(Nc2nc(N3CCOCC3)nc3nc[nH]c23)cc1`: the pIC50 was 5.70.
`COc1cccc(Nc2nc(N3CCNCC3)nc3nc[nH]c23)c1` showed a pIC50 of 5.92. This pIC50 is 0.22 log units higher than that of the molecule before.
The molecule `NS(=O)(=O)c1cccc(Nc2nc(N3CCOCC3)nc3[nH]cnc23)c1` gave a pIC50 of 6.92. This pIC50 is 1.00 log units higher than that of the molecule before.
For `O=[N+]([O-])c1cccc(Nc2nc(N3CCNCC3)nc3nc[nH]c23)c1`, the pIC50 was 6.02. This pIC50 is 0.90 log units lower than that of the molecule before.
With `OCCN1CCN(c2nc(Nc3ccccc3)c3nc[nH]c3n2)CC1`, the negative logarithm of the IC50 (pIC50) is 5.50.
In the case of `CC(=O)Nc1ccc(Nc2nc(N3CCN(CCO)CC3)nc3[nH]cnc23)cc1`, the negative-log IC50 (pIC50) was 5.80.
Same read-out and setting: for `NC(=O)c1ccc(Nc2nc(N3CCNCC3)nc3nc[nH]c23)cc1` the value was 5.66.
As to `NS(=O)(=O)c1ccc(Nc2nc(N3CCOCC3)nc3[nH]cnc23)cc1`, the pIC50 is 7.70.

A further experiment addresses Receptor tyrosine-protein kinase erbB-2 (Homo sapiens) (UniProt P04626). Briefly: Inhibition ErbB2 at 10 uM.
Conditions: not given
The method in brief: (§2)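 Purified kinases assayed by ELISA on wells coated with 20 µg/mL poly(Glu,Tyr)4:1. Detected with PY99 anti-phosphotyrosine, HRP anti-mouse IgG and o-phenylenediamine; A492.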
Regarding `NS(=O)(=O)c1ccc(Nc2nc(N3CCOCC3)nc3[nH]cnc23)cc1`, the inhibition stood at 43.1%.

The target in a further experiment is T2, Mast/stem cell growth factor receptor Kit (Homo sapiens, UniProt P10721). The experiment in a line: Inhibition kit at 10 uM.
T2 sequence (P10721 whole entry): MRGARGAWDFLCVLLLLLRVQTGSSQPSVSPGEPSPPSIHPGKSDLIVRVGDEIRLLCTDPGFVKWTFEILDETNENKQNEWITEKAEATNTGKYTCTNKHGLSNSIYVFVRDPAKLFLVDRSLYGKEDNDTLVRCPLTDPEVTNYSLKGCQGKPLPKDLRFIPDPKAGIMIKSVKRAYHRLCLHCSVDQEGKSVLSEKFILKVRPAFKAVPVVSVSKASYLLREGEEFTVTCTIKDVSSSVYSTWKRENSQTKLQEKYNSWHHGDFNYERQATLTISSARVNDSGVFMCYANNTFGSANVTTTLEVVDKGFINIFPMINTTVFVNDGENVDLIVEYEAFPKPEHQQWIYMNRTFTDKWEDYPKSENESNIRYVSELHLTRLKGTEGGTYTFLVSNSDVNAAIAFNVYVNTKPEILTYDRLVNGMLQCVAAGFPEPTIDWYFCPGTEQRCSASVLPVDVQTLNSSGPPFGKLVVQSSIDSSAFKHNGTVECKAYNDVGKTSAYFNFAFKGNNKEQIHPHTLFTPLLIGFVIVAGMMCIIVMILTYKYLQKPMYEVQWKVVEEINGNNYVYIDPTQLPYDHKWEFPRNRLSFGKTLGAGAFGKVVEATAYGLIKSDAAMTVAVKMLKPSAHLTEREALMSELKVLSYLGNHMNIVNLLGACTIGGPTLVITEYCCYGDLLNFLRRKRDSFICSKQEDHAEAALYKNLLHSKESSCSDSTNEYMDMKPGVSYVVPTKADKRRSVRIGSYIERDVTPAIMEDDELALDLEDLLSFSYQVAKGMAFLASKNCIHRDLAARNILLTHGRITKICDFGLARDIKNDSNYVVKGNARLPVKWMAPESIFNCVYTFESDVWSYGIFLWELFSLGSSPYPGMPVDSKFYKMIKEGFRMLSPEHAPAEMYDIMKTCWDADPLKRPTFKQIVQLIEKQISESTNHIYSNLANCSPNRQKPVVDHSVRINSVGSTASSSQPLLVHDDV
Conditions: not given
Put shortly: as §2
`NS(=O)(=O)c1ccc(Nc2nc(N3CCOCC3)nc3[nH]cnc23)cc1` showed an inhibition of 83.1%.

In a further experiment the target is Vascular endothelial growth factor receptor 1 (Homo sapiens) (UniProt P17948). The experiment in a line: Inhibition VEGFR1 at 10 uM.
Chain of Vascular endothelial growth factor receptor 1 (Homo sapiens) (P17948 whole entry): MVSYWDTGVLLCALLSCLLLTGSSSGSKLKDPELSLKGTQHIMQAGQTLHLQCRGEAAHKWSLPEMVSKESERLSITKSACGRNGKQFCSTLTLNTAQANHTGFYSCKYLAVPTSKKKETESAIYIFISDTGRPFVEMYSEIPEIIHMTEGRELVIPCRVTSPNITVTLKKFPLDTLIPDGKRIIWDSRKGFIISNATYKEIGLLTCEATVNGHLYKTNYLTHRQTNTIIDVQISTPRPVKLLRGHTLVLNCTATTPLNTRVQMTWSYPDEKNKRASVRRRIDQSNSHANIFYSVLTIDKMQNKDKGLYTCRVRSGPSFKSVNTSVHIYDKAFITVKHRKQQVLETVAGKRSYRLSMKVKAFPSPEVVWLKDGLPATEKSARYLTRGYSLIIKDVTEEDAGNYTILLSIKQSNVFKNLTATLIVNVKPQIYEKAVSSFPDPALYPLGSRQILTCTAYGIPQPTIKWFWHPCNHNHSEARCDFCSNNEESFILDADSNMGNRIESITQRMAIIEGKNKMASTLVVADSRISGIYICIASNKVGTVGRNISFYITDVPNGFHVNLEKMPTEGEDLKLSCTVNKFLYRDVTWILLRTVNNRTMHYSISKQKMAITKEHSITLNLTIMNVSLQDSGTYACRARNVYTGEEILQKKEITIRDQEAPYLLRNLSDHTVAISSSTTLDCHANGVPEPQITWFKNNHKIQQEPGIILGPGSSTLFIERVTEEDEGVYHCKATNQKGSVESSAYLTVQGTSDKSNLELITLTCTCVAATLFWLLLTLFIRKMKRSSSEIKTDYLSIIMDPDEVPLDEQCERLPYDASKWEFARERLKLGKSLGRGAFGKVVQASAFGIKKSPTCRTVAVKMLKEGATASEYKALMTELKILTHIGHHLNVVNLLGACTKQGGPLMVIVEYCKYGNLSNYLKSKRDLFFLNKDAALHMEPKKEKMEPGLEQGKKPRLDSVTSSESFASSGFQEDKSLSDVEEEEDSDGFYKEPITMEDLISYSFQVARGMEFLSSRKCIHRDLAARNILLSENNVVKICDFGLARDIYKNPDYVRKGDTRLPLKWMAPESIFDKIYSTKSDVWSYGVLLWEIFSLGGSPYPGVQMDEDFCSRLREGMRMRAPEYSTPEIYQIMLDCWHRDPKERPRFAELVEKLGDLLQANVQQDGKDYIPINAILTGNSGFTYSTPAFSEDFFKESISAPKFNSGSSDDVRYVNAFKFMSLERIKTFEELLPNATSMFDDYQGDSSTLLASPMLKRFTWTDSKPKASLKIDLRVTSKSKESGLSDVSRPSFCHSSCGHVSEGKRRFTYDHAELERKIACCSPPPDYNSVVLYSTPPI
Conditions: not given
Put shortly: as §2
In turn, `NS(=O)(=O)c1ccc(Nc2nc(N3CCOCC3)nc3[nH]cnc23)cc1` displayed an inhibition of 0%.

The target in another experiment is T1, Proto-oncogene tyrosine-protein kinase Src. The experiment in a line: Inhibition of human SRC-mediated migration of human MDA-MB-231 cells by wound-healing assay.
Conditions: not given
On to `NS(=O)(=O)c1ccc(Nc2nc(N3CCOCC3)nc3[nH]cnc23)cc1`, for which the inhibition entry is “Dose-dependent effect”.

The target of the next experiment is T3, Ephrin type-B receptor 2 (Homo sapiens) (UniProt P29323).
T3 sequence (whole entry): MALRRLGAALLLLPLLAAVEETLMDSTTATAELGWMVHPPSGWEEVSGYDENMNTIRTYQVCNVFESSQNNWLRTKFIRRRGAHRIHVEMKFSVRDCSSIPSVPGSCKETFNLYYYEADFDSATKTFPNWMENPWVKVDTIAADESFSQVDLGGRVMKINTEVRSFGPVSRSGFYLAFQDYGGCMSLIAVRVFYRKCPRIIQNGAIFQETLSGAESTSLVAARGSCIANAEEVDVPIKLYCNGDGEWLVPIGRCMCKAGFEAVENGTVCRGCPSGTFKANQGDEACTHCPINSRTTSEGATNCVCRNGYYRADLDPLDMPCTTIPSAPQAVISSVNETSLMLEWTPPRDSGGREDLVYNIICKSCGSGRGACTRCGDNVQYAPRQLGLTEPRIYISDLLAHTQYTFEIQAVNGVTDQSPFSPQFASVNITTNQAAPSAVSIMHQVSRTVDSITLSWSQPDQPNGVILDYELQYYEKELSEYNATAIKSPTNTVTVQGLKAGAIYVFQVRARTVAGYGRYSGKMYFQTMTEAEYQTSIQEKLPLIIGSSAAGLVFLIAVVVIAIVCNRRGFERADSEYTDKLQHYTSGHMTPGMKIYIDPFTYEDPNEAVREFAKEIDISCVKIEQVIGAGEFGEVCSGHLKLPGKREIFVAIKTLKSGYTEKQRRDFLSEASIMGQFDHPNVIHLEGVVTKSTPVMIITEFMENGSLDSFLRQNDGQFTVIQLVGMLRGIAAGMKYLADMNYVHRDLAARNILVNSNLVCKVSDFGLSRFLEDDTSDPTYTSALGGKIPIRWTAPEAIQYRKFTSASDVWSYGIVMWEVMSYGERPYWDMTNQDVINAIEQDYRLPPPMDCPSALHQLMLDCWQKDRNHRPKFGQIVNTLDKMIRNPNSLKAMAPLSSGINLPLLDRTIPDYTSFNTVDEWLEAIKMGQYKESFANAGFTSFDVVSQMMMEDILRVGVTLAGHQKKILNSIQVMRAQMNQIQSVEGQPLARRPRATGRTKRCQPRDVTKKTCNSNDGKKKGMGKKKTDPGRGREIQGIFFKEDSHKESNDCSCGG
Briefly: Inhibition EphB2 at 10 uM.
Conditions: not given
The method in brief:
as §2
`NS(=O)(=O)c1ccc(Nc2nc(N3CCOCC3)nc3[nH]cnc23)cc1`: the inhibition came out at 11.5%.

A further experiment has as its target T1, Proto-oncogene tyrosine-protein kinase Src. Briefly: Inhibition cSRC at 10 uM.
Conditions: not given
The method in brief: as §2
Regarding `c1ccc(Cn2cnc3c(N4CCOCC4)ncnc32)cc1`, the inhibition was 0%.
The molecule `Brc1ccc(Nc2nc(N3CCOCC3)nc3c2ncn3Cc2ccccc2)cc1` gave an inhibition of 10.1%.
For `c1ccc(Cn2cnc3c(Nc4ccccc4)ncnc32)cc1`, the inhibition came out at 13.9%.
`c1ccc(Cn2cnc3c(Nc4ccccc4)nc(N4CCOCC4)nc32)cc1` gave an inhibition of 20.2%.
With `c1ccc(Cn2cnc3c(N4CCOCC4)nc(N4CCOCC4)nc32)cc1`, the inhibition amounted to 16.4%.

A further experiment deals with Ephrin type-A receptor 2 (Homo sapiens) (UniProt P29317). Briefly: Inhibition EphA2 at 10 uM.
Conditions: not given
The method in brief:
as §2
With `NS(=O)(=O)c1ccc(Nc2nc(N3CCOCC3)nc3[nH]cnc23)cc1`, the inhibition worked out at 48.7%.

A further experiment addresses T1, Proto-oncogene tyrosine-protein kinase Src. Briefly: Inhibition of human SRC-mediated invasion of human MDA-MB-231 cells. In kind it is cell-based.
Conditions: not given
Put shortly: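 Matrigel-coated (1 mg/mL) Transwell filters, 8 lm pores, with 10% FBS in the lower chamber. MDA-MB-231 cells and compound or DMSO were added together to the upper chamber and invaded 18 h at 37 °C. Non-invaded cells were removed. Invaded cells were stained with crystal violet, extracted with 10% acetic acid and read at 595 nm. Mean of three experiments, SD.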
For `NS(=O)(=O)c1ccc(Nc2nc(N3CCOCC3)nc3[nH]cnc23)cc1`, the inhibition entry was “Dose-dependent effect”.

For the next experiment, the target named is T2, Mast/stem cell growth factor receptor Kit. The experiment in a line: Inhibition kit.
Conditions: not given
Put shortly: as §2
With `NS(=O)(=O)c1ccc(Nc2nc(N3CCOCC3)nc3[nH]cnc23)cc1`, the pIC50 was 5.87.

The target in a further experiment is Platelet-derived growth factor receptor beta (Homo sapiens) (UniProt P09619). Briefly: Inhibition PDGFRbeta at 10 uM.
Conditions: not given
Put shortly:
as §2
As for `NS(=O)(=O)c1ccc(Nc2nc(N3CCOCC3)nc3[nH]cnc23)cc1`, the inhibition amounted to 17.2%.

A further experiment addresses Fibroblast growth factor receptor 1 (Homo sapiens) (UniProt P11362). The experiment in a line: Inhibition FGFR1 at 10 uM.
Conditions: not given
Put shortly: as §2
`NS(=O)(=O)c1ccc(Nc2nc(N3CCOCC3)nc3[nH]cnc23)cc1` showed an inhibition of 48.7%.

The next experiment addresses Fibroblast growth factor receptor 2 (Homo sapiens) (UniProt P21802).
Assay: not given
The note with it: 10 uM.
For `NS(=O)(=O)c1ccc(Nc2nc(N3CCOCC3)nc3[nH]cnc23)cc1`, the inhibition is 4.1%.

In another experiment the target is T4, Tyrosine-protein kinase ABL1 (Homo sapiens, UniProt P00519). Briefly: Inhibition cABl at 10 uM.
T4 sequence (P00519 whole entry): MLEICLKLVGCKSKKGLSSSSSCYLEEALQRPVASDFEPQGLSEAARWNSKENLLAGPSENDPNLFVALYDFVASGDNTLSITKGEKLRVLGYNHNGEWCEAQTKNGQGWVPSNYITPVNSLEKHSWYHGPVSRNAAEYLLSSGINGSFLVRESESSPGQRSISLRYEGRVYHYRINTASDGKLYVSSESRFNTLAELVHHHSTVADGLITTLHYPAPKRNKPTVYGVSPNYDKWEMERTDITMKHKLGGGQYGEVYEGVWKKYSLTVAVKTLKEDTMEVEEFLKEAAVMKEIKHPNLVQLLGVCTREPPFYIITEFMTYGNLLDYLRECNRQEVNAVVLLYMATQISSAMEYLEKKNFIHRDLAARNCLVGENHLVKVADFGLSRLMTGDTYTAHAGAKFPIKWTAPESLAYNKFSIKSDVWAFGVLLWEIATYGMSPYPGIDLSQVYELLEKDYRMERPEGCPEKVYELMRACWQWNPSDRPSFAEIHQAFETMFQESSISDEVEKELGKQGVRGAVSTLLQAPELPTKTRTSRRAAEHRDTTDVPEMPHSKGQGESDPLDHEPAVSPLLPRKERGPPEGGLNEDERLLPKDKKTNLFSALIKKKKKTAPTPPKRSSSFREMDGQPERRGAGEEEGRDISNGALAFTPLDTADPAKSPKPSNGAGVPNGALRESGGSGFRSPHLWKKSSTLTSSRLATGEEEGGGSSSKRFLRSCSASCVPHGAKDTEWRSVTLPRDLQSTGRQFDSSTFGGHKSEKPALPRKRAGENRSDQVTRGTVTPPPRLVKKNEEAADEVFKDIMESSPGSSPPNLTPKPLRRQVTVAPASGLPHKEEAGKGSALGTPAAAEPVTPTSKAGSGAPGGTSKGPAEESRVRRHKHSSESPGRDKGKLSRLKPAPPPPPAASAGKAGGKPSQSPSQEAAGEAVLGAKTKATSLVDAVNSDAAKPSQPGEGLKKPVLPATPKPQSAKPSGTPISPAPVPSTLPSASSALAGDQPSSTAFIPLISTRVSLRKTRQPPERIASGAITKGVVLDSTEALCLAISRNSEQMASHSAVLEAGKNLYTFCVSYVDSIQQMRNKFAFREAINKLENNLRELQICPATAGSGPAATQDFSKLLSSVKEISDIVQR
Conditions: not given
The method in brief: as §2
`NS(=O)(=O)c1ccc(Nc2nc(N3CCOCC3)nc3[nH]cnc23)cc1`: the inhibition came out at 73.4%.

The target of the next experiment is Vascular endothelial growth factor receptor 2 (Homo sapiens) (UniProt P35968). The experiment in a line: Inhibition KDR at 10 uM.
Conditions: not given
The method in brief: as §2
In the case of `NS(=O)(=O)c1ccc(Nc2nc(N3CCOCC3)nc3[nH]cnc23)cc1`, the inhibition came to 47.2%.

In a further experiment the target is T4, Tyrosine-protein kinase ABL1. Briefly: Inhibition cABl.
Conditions: not given
Put shortly: as §2
Turning to `NS(=O)(=O)c1ccc(Nc2nc(N3CCOCC3)nc3[nH]cnc23)cc1`, the pIC50 is 5.22.

The values are drawn from ChEMBL document CHEMBL1177660, “Discovery of novel purine derivatives with potent and selective inhibitory activity against c-Src tyrosine kinase” (Bioorg Med Chem, 2010).
